According to ChEMBL document CHEMBL1154729, “Discovery of novel antitubercular 2,10-dihydro-4aH-chromeno[3,2-c]pyridin-3-yl derivatives” (Eur J Med Chem, 2010):
pIC50: −log10 of the molar value. Converted amounts (≈) assume the structure as drawn.

Columns and labels:
[1] = system: Mycobacterium tuberculosis; experiment: Antimycobacterial activity against Mycobacterium tuberculosis H37Rv by agar dilution method; format: functional
Procedure, shortened: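 Agar dilution MIC on Middlebrook 7H11 agar supplemented with OADC, following NCCLS-like procedure; determined in duplicate.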

Vero = experiment: Cytotoxicity against african green monkey Vero cells after 72 hrs by MTT assay; format: cell-based; conditions: Chlorocebus sabaeus
Procedure, shortened: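 Vero monkey kidney cells exposed to compounds by serial double dilution up to 62.5 µg/mL for 72 h. Viability read from cellular MTT conversion to formazan (Cell Titer 96 non-radioactive proliferation assay); IC50 reported.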

[2] = system: Mycobacterium tuberculosis; experiment: Antimycobacterial activity against Mycobacterium tuberculosis ATCC 35801 infected in CD1 mouse assessed as bacterial load in spleen at 25 mg/kg, ip administered 10 days postinfection for 10 days measured after 35 days of infection (Rvb=9.02 +/- 0.21 log CFU); format: functional; conditions: route intraperitoneal
[3] = system: Mycobacterium tuberculosis; experiment: Antimycobacterial activity against Mycobacterium tuberculosis ATCC 35801 infected in CD1 mouse assessed as bacterial load in lungs at 25 mg/kg, ip administered 10 days postinfection for 10 days measured after 35 days of infection (Rvb=7.99 +/- 0.16 log CFU); format: functional; conditions: route intraperitoneal
[4] = Selectivity index, ratio of IC50 for african green monkey Vero cells to MIC for Mycobacterium tuberculosis H37Rv; format: functional

SMILES	MIC [1]	pIC50 (Vero)	log10cfu [2]	log10cfu [3]	Selectivity Index [4]
COc1ccc(C(=O)NCC2=C[C@@H]3Oc4ccccc4C(=O)C3=CN2c2ncc(Br)cc2Br)cc1	10.5 µM (≈ 6.25 µg/mL)				
CCc1ccc(C(=O)NCC2=C[C@@H]3Oc4ccccc4C(=O)C3=CN2c2ncccc2C)cc1	0.22 µM (≈ 0.0993 µg/mL)	< 3.86	6.08	6.88	629
Cc1cccnc1N1C=C2C(=O)c3ccccc3O[C@H]2C=C1CNC(=O)c1ccc(Cl)cc1	1.7 µM (≈ 0.778 µg/mL)	3.86			
CO[C@H]1/C=C/O[C@@]2(C)Oc3c(C)c(O)c4c(O)c(c(/C=N/N5CCN(C)CC5)c(O)c4c3C2=O)NC(=O)/C(C)=C\C=C\[C@H](C)[C@H](O)[C@@H](C)[C@@H](O)[C@@H](C)[C@H](OC(C)=O)[C@@H]1C [RIFAMPIN]	0.12 µM (≈ 0.0988 µg/mL)	< 4.12			
Cc1cccnc1N1C=C2C(=O)c3ccccc3O[C@H]2C=C1CNC(=O)c1ccccc1	7.36 µM (≈ 3.12 µg/mL)	< 3.83			
Cc1cccnc1N1C=C2C(=O)c3ccccc3O[C@H]2C=C1CNC(=O)c1cccc(Cl)c1	1.7 µM (≈ 0.778 µg/mL)	< 3.86			
NNC(=O)c1ccncc1 [ISONIAZID]	0.36 µM (≈ 0.0494 µg/mL)	< 3.34	4.71	5.86	
O=C(NCC1=C[C@@H]2Oc3ccccc3C(=O)C2=CN1c1ncc(Br)cc1Br)c1ccc2ccccc2c1	2.52 µM (≈ 1.56 µg/mL)	3.99			
CC1COc2c(N3CCN(C)CC3)c(F)cc3c(=O)c(C(=O)O)cn1c23 (centres undefined) [OFLOXACIN]	2.13 µM (≈ 0.77 µg/mL)	< 3.81			
COc1ccc(C(=O)NCC2=C[C@@H]3Oc4ccccc4C(=O)C3=CN2c2ncccc2C)cc1	1.72 µM (≈ 0.78 µg/mL)	< 3.86			
Cc1ccc2ccc(C(=O)NCC3=C[C@@H]4Oc5ccccc5C(=O)C4=CN3c3ncc(Br)cc3Br)cc2c1	1.23 µM (≈ 0.777 µg/mL)	4.00			
Cc1ccc2ccc(C(=O)NCC3=C[C@@H]4Oc5ccccc5C(=O)C4=CN3c3ncccc3C)cc2c1	0.41 µM (≈ 0.2 µg/mL)	< 3.89			
Cc1ccc(C(=O)NCC2=C[C@@H]3Oc4ccccc4C(=O)C3=CN2c2ncccc2C)cc1	1.78 µM (≈ 0.779 µg/mL)	< 3.85			
O=C(NCC1=C[C@@H]2Oc3ccccc3C(=O)C2=CN1c1ncc(Br)cc1Br)c1ccc(Cl)cc1	2.95 µM (≈ 1.77 µg/mL)	< 3.98			
Cc1cccnc1N1C=C2C(=O)c3ccccc3O[C@H]2C=C1CNC(=O)c1ccc(F)cc1	7.09 µM (≈ 3.13 µg/mL)	< 3.85			
O=C(NCC1=C[C@@H]2Oc3ccccc3C(=O)C2=CN1c1ncc(Br)cc1Br)c1ccccc1	11 µM (≈ 6.25 µg/mL)				
Cc1cccnc1N1C=C2C(=O)c3ccccc3O[C@H]2C=C1CNC(=O)c1ccc2ccccc2c1	0.84 µM (≈ 0.398 µg/mL)	3.85			
Cc1ccc(C(=O)NCC2=C[C@@H]3Oc4ccccc4C(=O)C3=CN2c2ncc(Br)cc2Br)cc1	5.38 µM (≈ 3.13 µg/mL)				
O=C(NCC1=C[C@@H]2Oc3ccccc3C(=O)C2=CN1c1ncc(Br)cc1Br)c1ccc(Cl)c(Cl)c1	9.82 µM (≈ 6.25 µg/mL)	4.30			
O=C(COc1ccccc1)NCC1=C[C@@H]2Oc3ccccc3C(=O)C2=CN1c1ncc(Br)cc1Br	10.5 µM (≈ 6.25 µg/mL)				
O=C(NCC1=C[C@@H]2Oc3ccccc3C(=O)C2=CN1c1ncc(Br)cc1Br)c1cccc(Cl)c1	5.2 µM (≈ 3.13 µg/mL)	3.98			
Cc1cccnc1N1C=C2C(=O)c3ccccc3O[C@H]2C=C1CNC(=O)COc1ccccc1	13.8 µM (≈ 6.25 µg/mL)				
CCc1ccc(C(=O)NCC2=C[C@@H]3Oc4ccccc4C(=O)C3=CN2c2ncc(Br)cc2Br)cc1	2.6 µM (≈ 1.55 µg/mL)	3.98			
O=C(NCC1=C[C@@H]2Oc3ccccc3C(=O)C2=CN1c1ncc(Br)cc1Br)c1ccc(F)cc1	10.7 µM (≈ 6.24 µg/mL)				
CC[C@@H](CO)NCCN[C@@H](CC)CO [ETHAMBUTOL]	7.63 µM (≈ 1.56 µg/mL)	< 3.51			
